The text below walks through data of ChEMBL document CHEMBL1123026, “Preparation and antiarthritic and analgesic activity of 4,5-diaryl-2-(substituted thio)-1H-imidazoles and their sulfoxides and sulfones” (1985).

Assay type in all cases: functional
Assay [1] has as its system Mus musculus. In words: Effective dose by mouse phenyl-p-benzoquinone writhing (PQW)assay after peroral administration; activity value ranges from (0.68-2.89). To be noted: po. (In general: An intraperitoneal irritant provokes the stretching counted in writhing tests.)
The test system of assay [2] is Mus musculus. In words: Effective dose by mouse phenyl-p-benzoquinone writhing (PQW)assay after peroral administration; activity value ranges from (3.2-12.3). Particulars: po. The essentials: (§1)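 Fasted (17-21 h) female white mice, 5-20 per double-blind test, dosed orally with compound suspended in 1% methylcellulose. 0.20 mL aqueous 0.01% phenyl-p-benzoquinone given i.p. 6 min before a 10-min observation for stretching/writhing. ED50 (dose protecting 50% of mice) calculated by the moving-average method.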

Assay [3] concerns Mus musculus. In words: Effective dose by mouse phenyl-p-benzoquinone writhing (PQW)assay after peroral administration; activity value ranges from (20.0-101.0). Particulars: po. In a few lines:
as §1

For assay [4], the system named is Rattus norvegicus. The experiment in a line: Decrease in rat paw volume was evaluated at dose 100 mg/kg. The essentials: (§2)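 Male Lewis rats (130-150 g) got 0.1 mL adjuvant (heat-killed Mycobacterium butyricum, 5 mg/mL in mineral oil) subplantar in the right hind paw and were left 2 weeks. Groups of 10 matched for severity were dosed orally by gavage (PVA-acacia vehicle, 10 mL/kg) for 7 days. Uninjected left hind paw volume was read the next day. % decrease = (arthritic control − treated)/(arthritic − nonarthritic control) × 100; Student's t-test.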

The test system of assay [5] is Mus musculus. In words: Effective dose determined by mouse phenyl-p-benzoquinone writhing (PQW) assay after peroral administration. To be noted: po. The essentials:
as §1

Assay [6] deals with Rattus norvegicus. In words: Decrease in paw volume by the effect of compound at a dose 100 mg/kg. In a few lines: as §2
For assay [7], the system named is Rattus norvegicus. In words: Decrease in paw volume was evaluated at dose 30 mg/kg. In a few lines:
as §2

Assay [8] deals with Mus musculus. The experiment in a line: Effective dose by mouse phenyl-p-benzoquinone writhing (PQW)assay after peroral administration; activity value ranges from (2.5 - 8.9). To be noted: po. The essentials:
as §1

The subject of assay [9] is Rattus norvegicus. The experiment in a line: Effective dose determined against rat adjuvant arthritis after peroral administration. Particulars: po. The essentials:
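Male Lewis rats (130-150 g) given 0.1 mL Mycobacterium butyricum adjuvant (5 mg/mL in mineral oil) s.c. into the right hind paw; arthritis developed for 2 weeks. Groups of 10 matched for severity were dosed orally by gavage in PVA-acacia vehicle (10 mL/kg) for 7 days. Uninjected left paw volume was measured the day after the last dose. Percent decrease was calculated vs arthritic and nonarthritic controls. ED50 was read from a visually fitted semilog dose-response line.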

Assay [10] relates to Mus musculus. In words: Effective dose by mouse phenyl-p-benzoquinone writhing (PQW)assay after peroral administration; activity value ranges from (0.07-0.50). Particulars: po.
For assay [11], the system named is Mus musculus. In words: Effective dose by mouse phenyl-p-benzoquinone writhing (PQW)assay after peroral administration; 11.4-59.4. Particulars: po.
In assay [12] the test system is Mus musculus. In words: Effective dose by mouse phenyl-p-benzoquinone writhing (PQW)assay after peroral administration; activity value ranges from (0.09 - 0.86). Particulars: po.
In assay [13] the test system is Rattus norvegicus. The experiment in a line: Decrease in paw volume was evaluated at dose 9 mg/kg. The essentials:
as §2

For assay [14], the system named is Mus musculus. The experiment in a line: Effective dose by mouse phenyl-p-benzoquinone writhing (PQW)assay after peroral administration; 15.5-103. Particulars: po.
Assay [15] relates to Rattus norvegicus. The experiment in a line: Decrease in paw volume was evaluated at dose 1 mg/kg. In a few lines: as §2
Assay [16] deals with Mus musculus. In words: Effective dose by mouse phenyl-p-benzoquinone writhing (PQW)assay after peroral administration; activity value ranges from (20.0-81.0). To be noted: po. The essentials:
as §1

For assay [17], the system named is Mus musculus. The experiment in a line: Effective dose by mouse phenyl-p-benzoquinone writhing (PQW)assay after peroral administration; activity value ranges from (15.0-77.0). Particulars: po. In a few lines:
as §1

For assay [18], the system named is Mus musculus. The experiment in a line: Effective dose by mouse phenyl-p-benzoquinone writhing (PQW)assay after peroral administration; activity value ranges from (4.9-8.7). Particulars: po. The essentials: as §1
For assay [19], the system named is Rattus norvegicus. The experiment in a line: Decrease in paw volume by the effect of compound at a dose of 75 mg/kg. In a few lines: as §2
For assay [20], the system named is Mus musculus. In words: Effective dose by mouse phenyl-p-benzoquinone writhing (PQW)assay after peroral administration; activity value ranges from (0.37-1.52). To be noted: po.
Assay [21] deals with Mus musculus. The experiment in a line: Effective dose by mouse phenyl-p-benzoquinone writhing (PQW)assay after peroral administration; highest dose was tested. Particulars: po. In a few lines: as §1
For assay [22], the system named is Rattus norvegicus. In words: Decrease in paw volume by the effect of compound at a dose of 80 mg/kg. The essentials: as §2
The test system of assay [23] is Mus musculus. In words: Effective dose by mouse phenyl-p-benzoquinone writhing (PQW)assay after peroral administration; activity value ranges from (4.8-25.4). To be noted: po. The essentials:
as §1

One may read the ED50 as the midpoint of the dose-response relation. The compound `O=S(=O)(c1nc(-c2ccc(F)cc2)c(-c2ccc(F)cc2)[nH]1)C(F)F` returned a median effective dose (ED50) in [1] of 1.4 mg/kg.
`O=S(=O)(c1nc(-c2ccc(Cl)cc2)c(-c2ccc(F)cc2)[nH]1)C(F)(F)C(F)F` came in with a median effective dose (ED50) in assay [2] of 6.3 mg/kg.
Compound `O=S(=O)(c1nc(-c2ccc(Cl)cc2)c(-c2ccc(C(F)(F)F)cc2)[nH]1)C(F)(F)C(F)F` returned an ED50 in assay [3] of 45 mg/kg.
As to `CSc1nc(-c2ccccc2)c(-c2ccccc2)[nH]1`, in [4], the Decrease stood at 20%. Also, the 50% effective dose (ED50) in assay [5] is over 100 mg/kg.
In assay [5], `C[S+]([O-])c1nc(-c2ccccc2)c(-c2ccccc2)[nH]1` (centres undefined) had an ED50 of over 100 mg/kg. Besides, the Decrease in [6] is on record as 33%.
As for `COc1ccc(-c2nc(SC(C)C)[nH]c2-c2ccc(OC)cc2)cc1`, the Decrease in assay [7] is on record as 38%.
For the compound `[O-][S+](c1nc(-c2ccccc2)c(-c2ccccc2)[nH]1)C(F)(F)C(F)F` (centres undefined), in [8], the 50% effect level (ED50) was put at a dose of 4.7 mg/kg.
For `O=S(=O)(c1nc(-c2ccc(F)cc2)c(-c2ccc(F)cc2)[nH]1)C(F)(F)F`, the ED50 is 0.016 mg/kg in assay [9] and 0.19 mg/kg in assay [10].
Consider `C=CCSc1nc(-c2ccc(OC)cc2)c(-c2ccc(OC)cc2)[nH]1`, for which the ED50 in assay [11] came out at 26 mg/kg; in assay [9] it was 20 mg/kg.
As to `COc1ccc(-c2[nH]c(S(=O)(=O)C(F)(F)C(F)F)nc2-c2ccc(F)cc2)cc1`, the median effective dose (ED50) was found to be 1.7 mg/kg in assay [9] and 0.28 mg/kg in [12].
As to `CSc1nc(-c2ccc(C(F)(F)F)cc2)c(-c2ccc(C(F)(F)F)cc2)[nH]1`, the Decrease in assay [13] turned out to be 29%. The compound further had a 50% effective dose (ED50) in assay [5] of over 130 mg/kg.
For the compound `CCCSc1nc(-c2ccc(OC)cc2)c(-c2ccc(OC)cc2)[nH]1`, in [14], it took a dose of 40 mg/kg to reach the 50% effect level (ED50).
On to `FC(F)C(F)(F)Sc1nc(-c2ccc(Cl)cc2)c(-c2ccc(C(F)(F)F)cc2)[nH]1`, for which the Decrease in assay [15] was determined as 35%. In assay [5], this compound gave a 50% effective dose (ED50) of over 130 mg/kg.
As for `CSc1nc(-c2ccc(C(F)(F)F)cc2)c(-c2ccccc2)[nH]1`, the Decrease in assay [13] is listed as 41%. The compound further returned a median effective dose (ED50) in assay [5] of over 130 mg/kg.
For `[O-][S+](c1nc(-c2ccc(F)cc2)c(-c2ccc(F)cc2)[nH]1)C(F)(F)F` (centres undefined), the median effective dose (ED50) was found to be 40 mg/kg in [16] and 0.06 mg/kg in assay [9].
Compound `FC(F)(F)Sc1nc(-c2ccccc2)c(-c2ccccc2)[nH]1` yielded a Decrease in assay [15] of 27%. The compound further registered an ED50 in [5] of over 130 mg/kg.
For the compound `COc1ccc(-c2nc([S+]([O-])CSC)[nH]c2-c2ccc(OC)cc2)cc1` (centres undefined), the figures for the ED50 in assay [17] and in [9] were 34 mg/kg and 28 mg/kg, respectively.
Consider `O=S(=O)(c1nc(-c2ccc(Cl)c(Cl)c2)c(-c2ccccc2)[nH]1)C(F)(F)C(F)F`, for which the ED50 in [18] came to 6.5 mg/kg; in [9], 0.22 mg/kg.
Compound `CS(=O)(=O)c1nc(-c2cccc(F)c2)c(-c2ccccc2)[nH]1` gave a median effective dose (ED50) in [5] of over 130 mg/kg. The Decrease in assay [19] came to 32%.
`O=S(=O)(c1nc(-c2ccccc2)c(-c2ccccc2)[nH]1)C(F)(F)F`: in [20], the ED50 stood at 0.75 mg/kg.
For `FC(F)C(F)(F)Sc1nc(-c2ccccc2)c(-c2ccccc2)[nH]1`, the median effective dose (ED50) turned out to be 81 mg/kg in [21] and 1.2 mg/kg in assay [9].
For the compound `COc1ccc(-c2nc(S(=O)(=O)CS(C)(=O)=O)[nH]c2-c2ccc(OC)cc2)cc1`, in assay [5], the ED50 is over 130 mg/kg. In assay [22], this compound returned a Decrease of 43%.
For `O=S(=O)(c1nc(-c2ccc(Cl)cc2)c(-c2ccc(Cl)cc2)[nH]1)C(F)(F)C(F)F`, the figures for the ED50 in assay [9] and in assay [23] were 0.18 mg/kg and 11 mg/kg, respectively.
